# Rows were chosen to be rich in hits. Some 0.74% of all compounds tested hit in one or more screens of this group.
# RGS7-Gao: regulators of human RGS7-Galphao interaction; Multiplexed bead flow cytometry, RGS7-Galphao binding; actives lie on both sides; binding response (% of control), % at 10 µM; AID 1439; P09471; 0.35% of 220,000 active; in the data active means binding response below about 49% or above about 150%; inconclusive means no clear call, values can overlap the other calls; inactive means in between;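 further: fluorescent Galphao held in activated GDP-AlF4 state binding bead-coupled RGS7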
# Target sequence (P09471 whole entry, looked up): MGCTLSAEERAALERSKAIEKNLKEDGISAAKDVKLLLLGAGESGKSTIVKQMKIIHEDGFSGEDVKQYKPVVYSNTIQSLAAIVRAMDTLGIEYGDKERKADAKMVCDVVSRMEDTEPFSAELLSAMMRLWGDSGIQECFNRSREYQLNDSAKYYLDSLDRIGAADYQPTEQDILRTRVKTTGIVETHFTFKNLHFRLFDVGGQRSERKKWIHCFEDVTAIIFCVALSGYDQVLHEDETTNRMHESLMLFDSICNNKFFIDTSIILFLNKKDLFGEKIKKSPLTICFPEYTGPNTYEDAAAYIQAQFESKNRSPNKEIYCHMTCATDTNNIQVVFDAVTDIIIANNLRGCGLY
# RGS4-Gao reg: modulates binding of RGS4 to human Galphao | Multiplexed bead flow cytometry; actives lie on both sides | P09471 | 0.33% of 220,000 active | AID 1415 | binding response (% of control), % at 10 µM; in the data active means binding response below about 49% or above about 150%; inactive means in between;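 further: fluorescent Galphao activated with aluminum fluoride binding bead-coupled RGS4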
# Biofilm kill mix: mixtures killing C. albicans biofilm; AID 1242; inhibition, % at 7.6 µM; 0.02% of 120,000 active; C. albicans biofilm persisters + clotrimazole, fluorescence viability; primary screen in compound mixtures of four per well;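 further: compounds exposed to preformed 24 h biofilms for 48 h; 0% = untreated biofilm control and 100% = clotrimazole plus chlorhexidine kill blank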
#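 Test system: C. albicans biofilms. Buffer or medium: RPMI/MOPS medium, pH 7.0. Timing: 48 h compound exposure at 37 °C. Technique: Alamar Blue fluorescence. Evaluation: percent inhibition of biofilm viability.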
# RGS16-Gao: modulates binding between human RGS16 and Galphao; bead-based flow cytometry RGS16-Galphao binding, fluorescence; actives lie on both sides; binding response (% of control), % at 10 µM; O15492+P09471; 0.38% of 220,000 active;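 further: Galphao activated by GDP with aluminum fluoride before binding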
# Target sequence (O15492 whole entry, looked up): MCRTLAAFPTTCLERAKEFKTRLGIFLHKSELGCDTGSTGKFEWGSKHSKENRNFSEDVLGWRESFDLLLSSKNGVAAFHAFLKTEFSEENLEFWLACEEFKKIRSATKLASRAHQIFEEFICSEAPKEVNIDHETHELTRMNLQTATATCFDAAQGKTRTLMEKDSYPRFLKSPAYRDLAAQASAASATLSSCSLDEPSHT
# Target sequence (P09471 whole entry, looked up): as the sequence (P09471 whole entry, looked up) above
# RGS8-Gao reg: human RGS8-Galphao interaction regulation; multiplexed bead flow cytometry, RGS8-Galphao binding; actives lie on both sides; response (percent of control binding), % at 10 µM; 0.34% of 220,000 active; AID 1423; in the data active means response below about 60% or above about 140%; inactive means in between;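 further: Galphao activated as the GDP aluminium fluoride complex binding bead-coupled RGS8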
# RGS-Gao: RGS4-Galphao interaction regulator (human); 99% of 1,600 active; AID 1504; shares compounds with RGS16-Gao; multiplexed bead flow cytometry, RGS–Galpha-o binding; RGS4–Galpha-o binding response, % at 10 µM;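 further: fluorescently labeled Galpha-o bound to GDP with aluminium fluoride binding biotinylated RGS beads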
# Biotin-avidin: counter-screen: compounds disrupting biotin binding to avidin beads; shares compounds with RGS16-Gao; streptavidin beads, fluorescein-biotin binding, flow cytometry; inhibition, % at 10 µM; 1,700 tested, under 10 active;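 active means inhibition above 50%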;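 further: median green fluorescence of gated singlet beads compared with DMSO control wells; 0% = DMSO wells and 100% = complete loss of bead fluorescence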
# RGS8-Gao confirm: RGS8-Galphao interaction regulation, single point confirmation. shares compounds with RGS16-Gao. bead-based flow cytometry RGS8-Galphao binding, fluorescence; actives lie on both sides. binding response (% of control), % at 10 µM. 3% of 1,700 active. AID 1836; in the data active means binding response below about 72% or above about 130%; inactive means in between;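 further: Galphao activated as GDP AlF4 complex before binding bead RGS8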
# RGS7-Gao single: RGS7-Galphao interaction regulation, single point confirmation | shares compounds with RGS16-Gao | bead-based flow cytometry RGS7-Galphao binding; actives lie on both sides | response (percent of control binding), % at 10 µM | 7.8% of 1,700 active | AID 1837; in the data active means response below about 75% or above about 130%; inactive means in between;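 further: fluorescent Galphao activated with GDP and aluminum fluoride binding bead-coupled RGS7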
# RGS16-Gao single: confirmation of regulators of human RGS16-Galphao interaction; 4% of 1,700 active; bead-based flow cytometry, RGS16-Galphao binding; actives lie on both sides; AID 1838; response (% of control binding), % at 10 µM; shares compounds with RGS16-Gao; in the data active means response below about 74% or above about 130%; inactive means in between;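 further: Galphao activated as the GDP aluminium fluoride complex binding bead-coupled RGS16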
# RGS4-Gao confirm: confirmation of regulators of human RGS4-Galphao interaction. shares compounds with RGS16-Gao. RGS4-Galphao binding, multiplexed bead flow cytometry; actives lie on both sides. binding response (% of control), % at 10 µM. 4% of 1,700 active. AID 1840; in the data active means binding response below about 74% or above about 130%; inactive means in between
# RGS19-Gao single: RGS19-Galphao interaction regulation, single point confirmation | shares compounds with RGS16-Gao | bead-based flow cytometry RGS19-Galphao binding; actives lie on both sides | response (percent of control binding), % at 10 µM | 5% of 1,700 active; in the data active means response below about 50% or above about 160%; inactive means in between;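 further: 100% = no compound control and 0% = blank background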
# Numbers without * were called inactive; i = inactive; ? = inconclusive; nt = no result shown; [ ] = dose if it differs, or a comment. Unless noted, how the calls were made is not given here.
SMILES,RGS7-Gao,RGS4-Gao reg,Biofilm kill mix,RGS16-Gao,RGS8-Gao reg,RGS-Gao,Biotin-avidin,RGS8-Gao confirm,RGS7-Gao single,RGS16-Gao single,RGS4-Gao confirm,RGS19-Gao single
Cc1ccc(C2=NN3C(=O)c4ccccc4C3C2)cc1 (stereo unspecified),?,26.2*,15.7,39.5,63.6,nt,-1.8,101.9,98.2,102.0,101.1,112.6
COC(=O)c1ccc(NC(=O)C2CCN(C(=O)c3cc(OC)c(OC)c(OC)c3)CC2)cc1,137.3,276.4*[activator],nt,nt,nt,nt,-2.1,102.8,106.5,102.6,100.4,107.3
Cc1cc(C)n(C(N)=NC(=O)c2ccc([N+](=O)[O-])cc2)n1,?,34.9*,12.7,35.7,53.8*,nt,0.7,99.2,95.3,98.7,98.3,98.4
CCOC(=O)N1CCN(C(=O)c2ccc(N3CCCC3=O)cc2)CC1,99.6,102.6,nt,100.1,100.6,nt,nt,nt,nt,nt,nt,nt
O=c1[nH]c2ccccc2nc1/C=C/c1ccc(Cl)cc1,nt,nt,1.3,nt,nt,nt,0.3,101.2,99.2,100.8,101.6,101.8
O=C(c1cnccn1)N(Cc1ccco1)C1(C(=O)NC2CCCC2)CCCCC1,102.5,100.3,nt,104.6,100.0,nt,nt,nt,nt,nt,nt,nt
COc1ccccc1Nc1nc(N)nc(CN2CCC(C)CC2)n1,97.5,96.5,15.6,96.1,96.8,nt,nt,nt,nt,nt,nt,nt
CCOC(=O)N1CCC(N2CCCC(CO)(Cc3cccc(OC)c3)C2)CC1 (stereo unspecified),99.9,100.8,5.8,102.7,103.2,nt,nt,nt,nt,nt,nt,nt
COC1=C/C(=C/c2c(N)n3cc(C)sc3nc2=O)C=CC1=O,134.5,136.2,11.4,131.0,103.8,nt,nt,nt,nt,nt,nt,nt
O=C(CC1C(=O)N(c2ccc(Cl)cc2)C(=S)N1CCc1ccncc1)Nc1ccc(F)cc1 (stereo unspecified),94.7,99.6,nt,102.7,100.7,nt,nt,nt,nt,nt,nt,nt
CC(C)(C)OC(=O)N1CCC(c2cc(=O)n3[nH]cc(C(=O)Nc4ccc(F)c(Cl)c4)c3n2)CC1,?,101.1,13.1,98.7,99.1,nt,nt,nt,nt,nt,nt,nt
CCCC(=O)NCCCCNC(=O)CCC,98.7,99.6,nt,73.9,96.2,nt,nt,nt,nt,nt,nt,nt
CCOC(=O)C(C(=O)OCC)C1OC(=O)c2cc3c(cc21)C(=O)OC3C(C(=O)OCC)C(=O)OCC (stereo unspecified),358.7*[activator],141.0,8.6,124.3,87.1,141.0*,1.6,89.5,86.5,88.6,91.2,82.5
O=C(/C=C/c1ccc(N2CCC(c3ccccc3)=N2)cc1)c1ccccc1,153.2*[activator],113.5,15.5,111.3,97.0,113.5*,nt,nt,nt,nt,nt,nt
CC(C)Cn1c(-c2nn(C)cc2Cl)n[nH]c1=S,45.2*,49.3*,nt,41.0,58.6*,nt,-1.0,96.7,111.0,97.3,103.6,91.0
CC(C)N1CCN(Cc2cccn2-c2nccs2)CC1CCO (stereo unspecified),191.6*[activator],115.0,15.4,105.6,101.5,115.0*,2.4,101.6,100.8,105.8,99.5,113.5
CC(OC(=O)c1cc2sccc2n1C)C(=O)NCC1CCCO1 (stereo unspecified),101.4,97.1,nt,102.1,100.6,nt,nt,nt,nt,nt,nt,nt
COC(=O)c1cc(C(=O)Nc2ccc(C)cn2)cc([N+](=O)[O-])c1,nt,nt,nt,nt,nt,nt,0.9,101.5,74.6*,89.8,88.2,51.3
Cc1nn(-c2ccccc2)c(N)c1Sc1cccc([N+](=O)[O-])c1,122.0,110.7,21.4,201.8*[activator],120.3,110.7*,-1.4,102.6,103.0,105.1,104.4,103.3
CC1CCc2c(sc(NC(=O)COC(=O)c3ccccc3NCc3ccco3)c2C#N)C1 (stereo unspecified),-2.0*,-5.5*,nt,-59.4,4.6*,nt,-1.9,102.7,108.8,105.2,105.1,106.6
Cc1cc(NC(=O)CSc2nnc(-c3ccco3)o2)no1,95.6,100.2,nt,nt,102.1,nt,3.5,94.6,80.3,89.5,86.0,71.1
O=C(CN(Cc1ccccc1)S(=O)(=O)c1ccc2c(c1)OCCO2)Nc1ccc2c(c1)OCCO2,261.0*[activator],184.4*[activator],nt,477.8,135.6,nt,-1.6,100.9,100.4,97.9,101.4,93.0
CCc1ccc(C(=O)c2cnc3ccc(OC)cc3c2N2CCN(CC)CC2)cc1,102.6,106.3,6.4,104.3,103.7,nt,nt,nt,nt,nt,nt,nt
CC1CC(C)CN(C(=O)/C=C/c2ccc([N+](=O)[O-])s2)C1 (stereo unspecified),14.7*,17.9*,9.8,11.3*,14.5*,nt,-1.7,96.0,46.6*,81.7,58.2*,80.5
Cc1c(Br)c([N+](=O)[O-])nn1CC(=O)N1CCc2ccccc2C1,98.6,97.4,8.6,24.3*,74.7,97.4*,-1.4,102.0,96.9,97.2,100.3,90.2
SMILES,RGS7-Gao,RGS4-Gao reg,Biofilm kill mix,RGS16-Gao,RGS8-Gao reg,RGS-Gao,Biotin-avidin,RGS8-Gao confirm,RGS7-Gao single,RGS16-Gao single,RGS4-Gao confirm,RGS19-Gao single
CCOC(=O)C1C(c2ccc(O)c(O)c2)NC(=S)NC1(O)C(F)(F)F (stereo unspecified),34.5*,17.5*,12.7,68.3,76.3,nt,0.5,97.9,98.4,97.4,96.5,102.2
Cc1cc(C)n(C(=O)COc2ccc([N+](=O)[O-])cc2)n1,102.0,101.8,12.7,107.8,102.0,nt,nt,nt,nt,nt,nt,nt
COc1ccc(/C=N/OCC(=O)Nn2c(C)nc3ccccc3c2=O)cc1,94.8,96.4,18.4,40.5,76.1,nt,nt,nt,nt,nt,nt,nt
Cc1cc(NC(=O)CSc2ccc3ccccc3c2)no1,nt,nt,nt,nt,nt,nt,-1.2,98.9,98.4,96.2,96.9,104.5
CC(=O)Nc1ccc(NC(=O)CSc2nnc(-c3ccco3)o2)cc1,103.6,100.5,10.9,104.1,100.9,nt,nt,nt,nt,nt,nt,nt
O=C(C[n+]1cccc(CNC(=O)c2ccc(OC(F)F)cc2)c1)Nc1ccc(F)cc1,120.7,116.2,-17.3,21.3*,90.9,116.2*,-0.3,104.9,106.1,104.8,107.2,118.2
O=C1C=C(NCCN2CCOCC2)CC(c2ccccc2)C1 (stereo unspecified),102.3,100.2,nt,97.0,102.4,nt,nt,nt,nt,nt,nt,nt
CCN(CC)S(=O)(=O)c1ccc(-c2nnc(SCc3nnc(-c4ccccc4)o3)o2)cc1,94.3,93.8,nt,93.6,93.4,nt,nt,nt,nt,nt,nt,nt

# Screening results: PubChem BioAssay, several laboratories
